Counter-ions that a name gives are not always drawn.
Assays:
NCI-H460 = test: Cytotoxicity against human NCI-H460 cells by MTT assay; type: functional, cell-based
[1] = Cytotoxicity against human RKOp27 cells by MTT assay; type: functional, cell-based
HL-60 = test: Cytotoxicity against human HL60 cells by MTT assay; type: functional, cell-based
Outline: (§1)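 Growth inhibition by MTT assay (Mosmann method) on human cancer cell lines and on normal human fetal lung fibroblast WI 38 cells.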

U-937 = test: Cytotoxicity against human U937 cells by MTT assay; type: functional, cell-based; outline: as §1
K562 = test: Cytotoxicity against human K562 cells by MTT assay; type: functional, cell-based; outline: as §1
G-361 = test: Cytotoxicity against human G361 cells by MTT assay; type: functional, cell-based; outline: as §1
SK-MEL-28 = test: Cytotoxicity against human SK-MEL-28 cells by MTT assay; type: functional, cell-based; outline: as §1
GOTO = test: Cytotoxicity against human GOTO cells by MTT assay; type: functional, cell-based; outline: as §1
[2] = system: Human immunodeficiency virus; test: Antiviral activity against HIV infected in human CEM-SS cells assessed as inhibition of virus induced cell killing by XTT assay; type: functional, organism-based; conditions: Human immunodeficiency virus 1, CEM-SS
Outline: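 Microtiter anti-HIV assay in CEM-SS cells or fresh human PBMCs, measuring inhibition of HIV-induced cell killing or HIV replication. Read-out is XTT tetrazolium reduction to formazan by viable cells.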

[3] = molecular target: Human immunodeficiency virus type 1 reverse transcriptase (Human immunodeficiency virus 1, UniProt Q72547); test: Inhibition of recombinant HIV1 reverse transcriptase in cell free Quan-T-RT by scintillation proximity assay
[4] = Therapeutic index, ratio of toxic dose of drug for 50% of the population TD50 to minimum effective dose ED50 of the population; conditions: read-out: Ratio TD50/ED50
[5] = (§2) Inhibition of HCV NS3/4A protease activity after 48 hrs by RT-PCR; set-up: species or system Hepacivirus hominis
Hepacivirus hominis = test: as §2
[6] = Cytotoxicity against human hepatocytes by MTT assay; type: cell-based, Hepatocyte
[7] = Cytotoxicity against human WI38 cells by MTT assay; type: cell-based; conditions: WI-38; outline: as §1
HCV NS3-4A protease = test: Therapeutic index, ratio of CC50 for human hepatocytes to IC50 for HCV NS3-4A protease; type: cell-based, Hepatocyte; conditions: read-out: Ratio CC50/IC50
SF-268 = test: Cytotoxicity against human SF268 cells by MTT assay; type: functional, cell-based
SK-OV-3 = test: Cytotoxicity against human SKOV3 cells by MTT assay; type: functional, cell-based
NB1 = test: Cytotoxicity against human NB-1 cells by MTT assay; type: functional, cell-based; outline: as §1

`Nc1ccn([C@@H]2O[C@H](CO)[C@@H](O)C2(F)F)c(=O)n1` [GEMCITABINE HYDROCHLORIDE] showed an IC50 (NCI-H460) of 2.13 nM.

In the case of `COc1c(C(=O)/C=C/Nc2ccncc2)c(O)c(OC)c2occc12`, the IC50 (NCI-H460) is reported as 0.0284 nM, the IC50 [1] is reported as 0.0255 nM and the IC50 (HL-60) is reported as 0.0263 nM. For the same compound, the IC50 (U-937) was 0.0263 nM, the IC50 (K562) was 0.0263 nM and the IC50 (G-361) was 0.0263 nM. It also gave an IC50 (SK-MEL-28) of 0.0281 nM, an IC50 (GOTO) of 0.0253 nM and an EC50 [2] of 0.01 nM. For the same compound, the IC50 [3] was 4800 nM, the selectivity ratio [4] was 1260 and the IC50 [5] was 986 nM. It also gave an IC90 (Hepacivirus hominis) of 2310 nM, a CC50 [6] of 435000 nM and an IC50 [7] of 0.0253 nM. The selectivity ratio (HCV NS3-4A protease) was 441.

With `COc1c(C(=O)C2=CN3OC(C)=NC3N=C2)c(O)c(OC)c2occc12` (configuration not stated) the IC50 (NCI-H460) was 0.0255 nM, the IC50 [1] was 0.026 nM and the IC50 (HL-60) was 0.0281 nM. The IC50 (U-937) was 0.0329 nM, the IC50 (K562) was 0.0284 nM and the IC50 (G-361) was 0.0287 nM. The IC50 (SK-MEL-28) was 0.0338 nM, the IC50 (GOTO) was 0.0284 nM and the EC50 [2] was 0.04 nM. The IC50 [3] was 0.3 nM, the selectivity ratio [4] was 7690 and the IC50 [5] was greater than 100000 nM. It also gave an IC50 [7] of 0.0281 nM.

For `Nc1ccn([C@@H]2O[C@H](CO)[C@@H](O)[C@@H]2O)c(=O)n1` [CYTARABINE], the IC50 (SF-268) was 7.68 nM.

For `CCNc1cccnc1N1CCN(C(=O)c2cc3cc(OC)ccc3[nH]2)CC1` [ATEVIRDINE MESYLATE], the EC50 [2] was 1 nM.

For `COc1c(C(=O)C2=CN3C=CNC=C3N=C2)c(O)c(OC)c2occc12`, the IC50 (NCI-H460) was 0.0255 nM, the IC50 [1] was 0.0284 nM and the IC50 (HL-60) was 0.0266 nM. It also gave an IC50 (U-937) of 0.0284 nM, an IC50 (K562) of 0.0321 nM and an IC50 (G-361) of 0.0298 nM. The IC50 (SK-MEL-28) was 0.026 nM, the IC50 (GOTO) was 0.0258 nM and the EC50 [2] was 0.09 nM. For the same compound, the IC50 [3] was 14600 nM, the selectivity ratio [4] was 20000 and the IC50 [5] was greater than 100000 nM. It also gave an IC50 [7] of 0.0373 nM.

In the case of `COc1c(C(=O)C2=CN3C=CC=CC3N=C2)c(O)c(OC)c2occc12` (configuration not stated), the IC50 (NCI-H460) is reported as 0.0277 nM, the IC50 [1] is reported as 0.0277 nM and the IC50 (HL-60) is reported as 0.0275 nM. It also gave an IC50 (U-937) of 0.0298 nM, an IC50 (K562) of 0.0446 nM and an IC50 (G-361) of 0.0481 nM. The IC50 (SK-MEL-28) was 0.0305 nM, the IC50 (GOTO) was 0.0329 nM and the EC50 [2] was 0.03 nM. The IC50 [3] was 16300 nM, the selectivity ratio [4] was 23500 and the IC50 [5] was greater than 100000 nM. The IC50 [7] was 0.0255 nM.

Compound `COc1c(C(=O)c2cnc3nc4ccccc4n3c2)c(O)c(OC)c2occc12` has an IC50 (NCI-H460) of 0.0277 nM, an IC50 [1] of 0.0277 nM and an IC50 (HL-60) of 0.026 nM. The IC50 (U-937) was 0.0272 nM, the IC50 (K562) was 0.0269 nM and the IC50 (G-361) was 0.0263 nM. The IC50 (SK-MEL-28) was 0.0253 nM, the IC50 (GOTO) was 0.0278 nM and the EC50 [2] was 0.02 nM. For the same compound, the IC50 [3] was 25700 nM, the selectivity ratio [4] was 1.14e+06 and the IC50 [5] was 564 nM. The IC90 (Hepacivirus hominis) was 1320 nM, the CC50 [6] was 234000 nM and the IC50 [7] was 0.0472 nM. It also gave a selectivity ratio (HCV NS3-4A protease) of 415.

With `COc1c2occc2c(OC)c2c(=O)c(C=O)coc12` the IC50 (NCI-H460) was 0.0284 nM, the IC50 [1] was 0.0255 nM and the IC50 (HL-60) was 0.0313 nM. It also gave an IC50 (U-937) of 0.0291 nM, an IC50 (K562) of 0.0258 nM and an IC50 (G-361) of 0.0263 nM. For the same compound, the IC50 (SK-MEL-28) was 0.0266 nM, the IC50 (GOTO) was 0.0278 nM and the EC50 [2] was 0.02 nM. For the same compound, the IC50 [3] was 17500 nM, the selectivity ratio [4] was 32600 and the IC50 [5] was 421 nM. For the same compound, the IC90 (Hepacivirus hominis) was 796 nM, the CC50 [6] was 234000 nM and the IC50 [7] was 0.0321 nM. The selectivity ratio (HCV NS3-4A protease) was 556.

Work on `COc1cccc2c1C(=O)c1c(O)c3c(c(O)c1C2=O)C[C@@](O)(C(=O)CO)C[C@@H]3O[C@H]1C[C@H](N)[C@H](O)[C@H](C)O1` [DOXORUBICIN] yielded an IC50 (SK-OV-3) of 4.16 nM, an IC50 (U-937) of 4.45 nM and an IC50 (K562) of 6.66 nM. For the same compound, the IC50 (GOTO) was 4.73 nM and the IC50 (NB1) was 5.15 nM.

With `CCC[C@H](NC(=O)[C@@H]1[C@H]2CCC[C@H]2CN1C(=O)[C@@H](NC(=O)[C@@H](NC(=O)c1cnccn1)C1CCCCC1)C(C)(C)C)C(=O)C(=O)NC1CC1` the IC50 [5] was 200 nM, the IC90 (Hepacivirus hominis) was 450 nM and the CC50 [6] was 90000 nM. The selectivity ratio (HCV NS3-4A protease) was 1200.

Work on `NCc1nc2ccccc2[nH]1` yielded an IC50 (NCI-H460) of 0.032 nM, an IC50 [1] of 0.0255 nM and an IC50 (HL-60) of 0.0291 nM. For the same compound, the IC50 (U-937) was 0.0298 nM, the IC50 (K562) was 0.0313 nM and the IC50 (G-361) was 0.0305 nM. It also gave an IC50 (SK-MEL-28) of 0.0301 nM, an IC50 (GOTO) of 0.0263 nM and an EC50 [2] of 0.01 nM. It also gave an IC50 [3] of 5100 nM, a selectivity ratio [4] of 1760 and an IC50 [5] of 876 nM. For the same compound, the IC90 (Hepacivirus hominis) was 2120 nM, the CC50 [6] was 451000 nM and the IC50 [7] was 0.0269 nM. It also gave a selectivity ratio (HCV NS3-4A protease) of 515.

Compound `COc1c(C(=O)C2=CN3C(=CN=C2)Nc2ccccc23)c(O)c(OC)c2occc12` has an IC50 (NCI-H460) of 0.0255 nM, an IC50 [1] of 0.0277 nM and an IC50 (HL-60) of 0.0325 nM. The IC50 (U-937) was 0.0333 nM, the IC50 (K562) was 0.0338 nM and the IC50 (G-361) was 0.0316 nM. The IC50 (SK-MEL-28) was 0.0321 nM, the IC50 (GOTO) was 0.0329 nM and the EC50 [2] was 0.35 nM. The IC50 [3] was 9440 nM, the selectivity ratio [4] was 21700 and the IC50 [5] was 444 nM. The IC90 (Hepacivirus hominis) was 955 nM, the CC50 [6] was 256000 nM and the IC50 [7] was 0.0333 nM. For the same compound, the selectivity ratio (HCV NS3-4A protease) was 577.

For `COc1c(C(=O)C2=CN3C(=CN=C2)Nc2ccccc23)c(O)cc2occc12`, the IC50 (NCI-H460) was 0.0255 nM, the IC50 [1] was 0.0255 nM and the IC50 (HL-60) was 0.0305 nM. The IC50 (U-937) was 0.0301 nM, the IC50 (K562) was 0.0298 nM and the IC50 (G-361) was 0.0313 nM. For the same compound, the IC50 (SK-MEL-28) was 0.0305 nM, the IC50 (GOTO) was 0.0291 nM and the EC50 [2] was 0.06 nM. The IC50 [3] was 47500 nM, the selectivity ratio [4] was 23500 and the IC50 [5] was greater than 100000 nM. For the same compound, the IC50 [7] was 0.0284 nM.

Work on `CCCCCOC(=O)Nc1nc(=O)n([C@@H]2O[C@H](C)[C@@H](O)[C@H]2O)cc1F` [CAPECITABINE] yielded an IC50 [1] of 4.33 nM.

For `COc1c(C(=O)C2=CN3C=CSC3N=C2)c(O)c(OC)c2occc12` (configuration not stated), the IC50 (SK-OV-3) was 3.28 nM, the IC50 (NCI-H460) was 0.0255 nM and the IC50 [1] was 0.028 nM. For the same compound, the IC50 (HL-60) was 0.0255 nM, the IC50 (U-937) was 0.0284 nM and the IC50 (K562) was 0.0446 nM. For the same compound, the IC50 (G-361) was 0.0384 nM, the IC50 (SK-MEL-28) was 0.0284 nM and the IC50 (GOTO) was 0.0281 nM. The EC50 [2] was 0.04 nM, the IC50 [3] was 15300 nM and the selectivity ratio [4] was 22600. It also gave an IC50 [5] of 342 nM, an IC90 (Hepacivirus hominis) of 1120 nM and a CC50 [6] of 127000 nM. For the same compound, the IC50 [7] was 0.0284 nM and the selectivity ratio (HCV NS3-4A protease) was 371.
